From ChEMBL document CHEMBL3856209, “Novel pyrazolopyridine derivatives as potential angiogenesis inhibitors: Synthesis, biological evaluation and transcriptome-based mechanistic analysis” (Eur J Med Chem, 2016) come the findings set out here.

The source made the active and inactive calls.

The test system of assay [1] is HUVEC. Briefly: Effect on PTTG3P gene expression in serum-starved HUVEC after 6 hrs by microarray analysis relative to control. It is filed as functional, Homo sapiens. In outline: (§1)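 Confluent serum-starved HUVEC (primary, pooled from 3–5 donors, passage ≤4) treated with 2 μM compound or DMSO vehicle in 2.5% FBS for 6 h or 24 h. Total RNA hybridized to Illumina Human-HT12 arrays, background-corrected, vst-transformed and rsn-normalized. Differential expression versus DMSO by moderated paired t-test (p < 0.05, |log2 fold change| > 0.5).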

For assay [2], the system named is HUVEC. Briefly: Effect on MAP1B gene expression in serum-starved HUVEC after 24 hrs by microarray analysis relative to control. The class given is functional, Homo sapiens. In outline: (§2)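 Serum-starved confluent HUVEC (pooled from 3–5 donors, passage ≤4) were treated with 2 μM compound or vehicle in 2.5% FBS for 6 h or 24 h, and total RNA was isolated. Hybridization was on Illumina Human-HT12. Data were processed with bgAdjust, vst and rsn normalization. Changes versus DMSO were called by moderated paired t-test at p < 0.05 and |log2 fold change| > 0.5.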

The test system of assay [3] is HUVEC. Briefly: Effect on ZAK gene expression in serum-starved HUVEC after 6 hrs by microarray analysis relative to control. It is filed as functional, Homo sapiens.
Assay [4] relates to HUVEC. Briefly: Effect on KIFC1 gene expression in serum-starved HUVEC after 24 hrs by microarray analysis relative to control. The class given is functional, Homo sapiens. In outline:
as §2

The subject of assay [5] is HUVEC. Briefly: Effect on ZWINT gene expression in serum-starved HUVEC after 24 hrs by microarray analysis relative to control. It is filed as functional, Homo sapiens. In outline: as §1
For assay [6], the system named is HUVEC. Kind of assay: Effect on DLC1 gene expression in serum-starved HUVEC after 24 hrs by microarray analysis relative to control. The class given is functional, Homo sapiens. In outline:
(§3)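 Confluent, serum-starved HUVEC (pooled from 3–5 donors, passage ≤4) treated with 2 μM compound or vehicle with 2.5% FBS for 6 h or 24 h. Total RNA hybridized to Illumina Human-HT12 arrays. Data were background-corrected, vst-transformed and rsn-normalized. Hits called by moderated paired t-test versus DMSO-treated cells, p < 0.05 and log2 fold change >|0.5|.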

Assay [7] relates to HUVEC. Briefly: Effect on PTTG3P gene expression in serum-starved HUVEC after 24 hrs by microarray analysis relative to control. The class given is functional, Homo sapiens. In outline:
as §2

The subject of assay [8] is HUVEC. Briefly: Effect on CKS1B gene expression in serum-starved HUVEC after 6 hrs by microarray analysis relative to control. It is filed as functional, Homo sapiens. In outline:
(§4)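 Serum-starved confluent HUVEC treated with 2 μM compound or DMSO in 2.5% FBS for 6 h or 24 h; RNA hybridized to Illumina Human-HT12 arrays. Data background-corrected, vst-transformed and rsn-normalized. Differential probes called by moderated paired t-test (limma) at p < 0.05 and log2 fold change >|0.5| vs DMSO.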

In assay [9] the test system is HUVEC. Briefly: Effect on CALD1 gene expression in serum-starved HUVEC after 24 hrs by microarray analysis relative to control. The class given is functional, Homo sapiens. In outline:
as §4

The test system of assay [10] is HUVEC. Briefly: Effect on RNA28S5 gene expression in serum-starved HUVEC after 24 hrs by microarray analysis relative to control. It is filed as functional, Homo sapiens. In outline:
as §2

For assay [11], the system named is HUVEC. Kind of assay: Effect on RDH11 gene expression in serum-starved HUVEC after 24 hrs by microarray analysis relative to control. The class given is functional, Homo sapiens.
Assay [12] deals with HUVEC. Kind of assay: Effect on ACSS2 gene expression in serum-starved HUVEC after 6 hrs by microarray analysis relative to control. It is filed as functional, Homo sapiens. In outline:
as §4

Assay [13] deals with HUVEC. Briefly: Effect on MYLIP gene expression in serum-starved HUVEC after 24 hrs by microarray analysis relative to control. It is filed as functional, Homo sapiens. In outline: as §2
For assay [14], the system named is HUVEC. Kind of assay: Effect on ANGPTL4 gene expression in serum-starved HUVEC after 6 hrs by microarray analysis relative to control. It is filed as functional, Homo sapiens. In outline:
as §4

In assay [15] the test system is HUVEC. Briefly: Effect on EMCN gene expression in serum-starved HUVEC after 6 hrs by microarray analysis relative to control. It is filed as functional, Homo sapiens. In outline: as §1
Assay [16] in a line: Downregulation of UBE2C gene expression in serum-starved HUVEC at 2 uM after 24 hrs by qRT-PCR analysis. It is filed as functional, cell-based. As to conditions: Homo sapiens. In outline: (§5)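 Serum-starved confluent HUVEC treated with 2 μM compound or vehicle in 2.5% FBS for 24 h. Total RNA isolated and qRT-PCR run in triplicate (95 °C 5 min; 40 cycles of 95 °C 5 s, 58 °C 20 s, 72 °C 5 s), normalized to RPS18S. Fold change vs control, n = 3.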
For orientation: In qPCR the cycle at which signal appears reflects the starting amount.

For assay [17], the system named is HUVEC. Kind of assay: Effect on RNU1-1 gene expression in serum-starved HUVEC after 6 hrs by microarray analysis relative to control. The class given is functional, Homo sapiens.
Assay [18] relates to HUVEC. Briefly: Effect on BHLHE40 gene expression in serum-starved HUVEC after 6 hrs by microarray analysis relative to control. It is filed as functional, Homo sapiens. In outline: as §4
Assay [19] is described as follows: Downregulation of CCNB2 gene expression in serum-starved HUVEC at 2 uM after 24 hrs by qRT-PCR analysis. The class given is functional, cell-based. The following applies: Homo sapiens. In outline:
as §5

For assay [20], the system named is HUVEC. Briefly: Effect on ZMAT3 gene expression in serum-starved HUVEC after 6 hrs by microarray analysis relative to control. The class given is functional, Homo sapiens.
Assay [21] can be described thus: Downregulation of CCNA2 gene expression in serum-starved HUVEC at 2 uM after 24 hrs by qRT-PCR analysis. The class given is functional, cell-based. As to conditions: Homo sapiens. In outline:
as §5

The test system of assay [22] is HUVEC. Briefly: Effect on CENPW gene expression in serum-starved HUVEC after 24 hrs by microarray analysis relative to control. It is filed as functional, Homo sapiens. In outline:
(§6)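 Serum-starved confluent HUVEC (primary, pooled from 3–5 donors, passage ≤4) treated with 2 μM test compound or DMSO vehicle (working dilutions ≤0.1% v/v) in presence of 2.5% FBS for 6 h or 24 h; total RNA hybridized to Illumina Human-HT12 arrays; background correction, vst, rsn normalization; moderated paired t-test versus DMSO, thresholds p < 0.05 and log2 fold change >|0.5|.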

Assay [23] has as its system HUVEC. Briefly: Effect on HMGCR gene expression in serum-starved HUVEC after 6 hrs by microarray analysis relative to control. The class given is functional, Homo sapiens. In outline:
as §3

Assay [24] relates to HUVEC. Kind of assay: Effect on HECW2 gene expression in serum-starved HUVEC after 6 hrs by microarray analysis relative to control. It is filed as functional, Homo sapiens. In outline:
as §3

In assay [25] the test system is HUVEC. Kind of assay: Effect on FAM213A gene expression in serum-starved HUVEC after 6 hrs by microarray analysis relative to control. The class given is functional, Homo sapiens. In outline:
as §1

Assay [26] relates to HUVEC. Kind of assay: Effect on CYTL1 gene expression in serum-starved HUVEC after 24 hrs by microarray analysis relative to control. It is filed as functional, Homo sapiens. In outline:
as §6

Assay [27] concerns HUVEC. Briefly: Effect on MGARP gene expression in serum-starved HUVEC after 6 hrs by microarray analysis relative to control. It is filed as functional, Homo sapiens. In outline:
as §2

Assay [28] has as its system HUVEC. Kind of assay: Effect on MYO10 gene expression in serum-starved HUVEC after 24 hrs by microarray analysis relative to control. The class given is functional, Homo sapiens. In outline:
as §2

Assay [29] deals with HUVEC. Briefly: Effect on CD68 gene expression in serum-starved HUVEC after 24 hrs by microarray analysis relative to control. It is filed as functional, Homo sapiens. In outline: as §4
For assay [30], the system named is HUVEC. Briefly: Effect on FAM212A gene expression in serum-starved HUVEC after 6 hrs by microarray analysis relative to control. The class given is functional, Homo sapiens. In outline:
as §1

The subject of assay [31] is HUVEC. Kind of assay: Effect on LIPG gene expression in serum-starved HUVEC after 24 hrs by microarray analysis relative to control. It is filed as functional, Homo sapiens.
In assay [32] the target is Vascular endothelial growth factor receptor 2 (Homo sapiens) (UniProt P35968). Kind of assay: Inhibition of VEGF-165-induced VEGFR2 autophosphorylation at Tyr996 in serum-starved HUVEC at 2 uM preincubated for 2 hrs followed by VEGF-165 induction measured after 5 mins by Western blot analysis. The class given is cell-based.
In assay [33] the test system is HUVEC. Briefly: Effect on HINT3 gene expression in serum-starved HUVEC after 6 hrs by microarray analysis relative to control. The class given is functional, Homo sapiens. In outline: as §3
For assay [34], the system named is HUVEC. Briefly: Effect on GANAB gene expression in serum-starved HUVEC after 24 hrs by microarray analysis relative to control. The class given is functional, Homo sapiens. In outline:
as §3

Chain of Vascular endothelial growth factor receptor 2 (Homo sapiens) (P35968 whole entry): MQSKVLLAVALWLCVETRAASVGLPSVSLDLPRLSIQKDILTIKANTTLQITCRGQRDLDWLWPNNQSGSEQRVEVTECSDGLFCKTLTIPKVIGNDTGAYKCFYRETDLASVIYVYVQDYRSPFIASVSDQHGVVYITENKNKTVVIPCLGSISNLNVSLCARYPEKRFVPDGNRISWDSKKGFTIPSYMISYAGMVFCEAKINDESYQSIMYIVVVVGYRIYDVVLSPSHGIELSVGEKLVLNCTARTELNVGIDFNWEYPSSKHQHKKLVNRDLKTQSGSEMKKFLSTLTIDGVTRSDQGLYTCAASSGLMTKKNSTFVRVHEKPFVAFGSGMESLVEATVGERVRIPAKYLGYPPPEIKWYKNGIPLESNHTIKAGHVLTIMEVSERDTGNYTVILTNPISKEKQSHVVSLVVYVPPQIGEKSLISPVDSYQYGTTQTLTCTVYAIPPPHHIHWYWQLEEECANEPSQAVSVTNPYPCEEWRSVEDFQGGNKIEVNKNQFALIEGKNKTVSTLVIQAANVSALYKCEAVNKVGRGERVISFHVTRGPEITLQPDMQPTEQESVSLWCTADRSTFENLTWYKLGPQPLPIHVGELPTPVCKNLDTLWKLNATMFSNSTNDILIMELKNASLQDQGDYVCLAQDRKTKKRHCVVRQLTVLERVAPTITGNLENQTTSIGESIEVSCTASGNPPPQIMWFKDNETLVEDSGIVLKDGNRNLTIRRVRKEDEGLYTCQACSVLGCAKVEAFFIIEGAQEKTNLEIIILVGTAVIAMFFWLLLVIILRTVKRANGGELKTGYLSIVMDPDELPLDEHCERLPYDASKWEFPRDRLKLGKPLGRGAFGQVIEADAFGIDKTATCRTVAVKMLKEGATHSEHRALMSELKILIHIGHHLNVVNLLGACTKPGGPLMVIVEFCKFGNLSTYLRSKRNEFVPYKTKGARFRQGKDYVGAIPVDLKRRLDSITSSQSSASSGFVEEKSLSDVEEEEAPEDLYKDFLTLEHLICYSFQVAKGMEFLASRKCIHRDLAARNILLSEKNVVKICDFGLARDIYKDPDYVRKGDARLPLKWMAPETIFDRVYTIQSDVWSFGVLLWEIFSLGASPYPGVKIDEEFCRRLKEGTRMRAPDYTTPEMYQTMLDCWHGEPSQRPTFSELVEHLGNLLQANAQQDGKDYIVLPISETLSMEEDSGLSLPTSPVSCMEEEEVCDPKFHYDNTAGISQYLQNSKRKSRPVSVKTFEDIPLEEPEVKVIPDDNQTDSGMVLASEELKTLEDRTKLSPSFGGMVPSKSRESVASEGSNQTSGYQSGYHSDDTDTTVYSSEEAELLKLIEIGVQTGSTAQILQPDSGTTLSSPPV

On to `COc1ccc(Cn2nc(-c3ccccc3)c3cc(Cl)nc(N4CCNCC4)c32)cc1`, for which the log2FC in assay [1] is given as -0.1207; in assay [2], -0.053; in assay [3], 0.5589; in [4], -0.5682; in [5], -0.5572; in [6], -0.0926. In addition, the log2FC was -0.5735 in assay [7], -0.0514 in assay [8], 0.263 in assay [9] and 0.141 in assay [10].
As to `COc1ccc(Cn2nc(-c3ccccc3)c3cc(Nc4ccc(N5CCN(C)CC5)cc4)nc(N4CCN(C)CC4)c32)cc1`, the log2FC is -0.2702 in assay [1]; 0.6682 in [11]; -0.2675 in assay [13]; -0.3836 in [14]; -0.6872 in [4]; 0.5844 in assay [20]. In addition, the log2FC in [27] is given as -0.2938; in assay [28], 0.507; in assay [7] it was -0.5177; in [29], -0.8363; in assay [9] it was 0.0259; in assay [31], 1.1948. The “fold change (FC)” value in assay [12] was 0.2037; in assay [15], 0.2035; in assay [17], -0.6255; in assay [18], 0.7182; in [22], -0.5146; in assay [23], 1.0317. For the same compound, the “fold change (FC)” value in assay [24] is listed as 0.4559; in [25] it was -0.0934; in [26] it was 0.5166; in assay [30], 0.129. Moreover, the result in assay [16], in assay [19] and in assay [21] was Active.
Take `COc1ccc(Cn2nc(-c3ccccc3)c3cc(Nc4ccc(N5CCN(C)CC5)cc4)nc(N4CCNCC4)c32)cc1`: in assay [32], the inhibition result is “Active”. The log2FC in assay [6] is 0.5215; in assay [33] it was -0.0444; in [34], -0.5222; in [10] it was 0.4902.
